ChEMBL document CHEMBL1250499, “Chiral 6-hydroxymethyl-1H,3H-pyrrolo[1,2-c]thiazoles: novel antitumor DNA monoalkylating agents” (Eur J Med Chem, 2010)

Key:
Type in all cases: functional, cell-based
A-375 [1] = test: Cytotoxicity against human A375 cells after 24 hrs by MTT assay; conditions: A-375, 24 h
In short: (§1)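 Cells grown in DMEM with 10% heat-inactivated FBS, 1% penicillin–streptomycin and 100 μM sodium pyruvate at 37 °C, 5% CO2. Seeded at 50 000 cells/mL, attached overnight, then exposed to successive DMSO dilutions of compound. Proliferation read by MTT colorimetric assay as % inhibition versus DMSO-only controls. IC50 from dose-response curves by exponential decay fit (r2 > 0.9). Duplicates, three independent sets.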

MCF7 [2] = test: Cytotoxicity against human MCF7 cells after 72 hrs by MTT assay; conditions: MCF7, 72 h; in short: as §1
WiDr [3] = test: Cytotoxicity against human WiDr cells after 72 hrs by MTT assay; in short: as §1
A-375 [4] = test: Cytotoxicity against human A375 cells after 72 hrs by MTT assay; conditions: A-375, 72 h; in short: as §1
A-375 [5] = test: Cytotoxicity against human A375 cells after 48 hrs by MTT assay; conditions: A-375, 48 h; in short: as §1
WiDr [6] = test: Cytotoxicity against human WiDr cells after 24 hrs by MTT assay; in short: as §1
WiDr [7] = test: Cytotoxicity against human WiDr cells after 48 hrs by MTT assay; in short: as §1
MCF7 [8] = test: Cytotoxicity against human MCF7 cells after 24 hrs by MTT assay; conditions: MCF7, 24 h; in short: as §1
MCF7 [9] = test: Cytotoxicity against human MCF7 cells after 48 hrs by MTT assay; conditions: MCF7, 48 h; in short: as §1
MCF7 [10] = test: Cytotoxicity against human MCF7 cells after 96 hrs by MTT assay; conditions: MCF7, 96 h; in short: as §1
A-375 [11] = test: Cytotoxicity against human A375 cells after 96 hrs by MTT assay; conditions: A-375, 96 h; in short: as §1
WiDr [12] = test: Cytotoxicity against human WiDr cells after 96 hrs by MTT assay; in short: as §1

| Structure (SMILES) | IC50 (A-375 [1]) [µM] | IC50 (MCF7 [2]) [µM] | IC50 (WiDr [3]) [µM] | IC50 (A-375 [4]) [µM] | IC50 (A-375 [5]) [µM] | IC50 (WiDr [6]) [µM] | IC50 (WiDr [7]) [µM] | IC50 (MCF7 [8]) [µM] | IC50 (MCF7 [9]) [µM] | IC50 (MCF7 [10]) [µM] | IC50 (A-375 [11]) [µM] | IC50 (WiDr [12]) [µM] |
| --- | --- | --- | --- | --- | --- | --- | --- | --- | --- | --- | --- | --- |
| COC(=O)c1cc2n(c1C)[C@@H](c1ccccc1)SC2 | 73.5 | 48.8 | 44.6 | 56.2 | 65.1 | 54.2 | 57.1 | 128 | 55.5 | 30.6 | 40 | 40.9 |
| Cc1c(CO)cc2n1[C@@H](c1ccccc1)SC2 | 103 | 2.4 | 15.4 | 62.9 | 69.8 | 55.5 | 17.1 | 26.4 | 4.3 | 1.9 | 36.8 | 11 |
| Cc1cc(CO)c2n1[C@@H](c1ccccc1)SC2 | 128 | 29.9 | 63.5 | 62.1 | 106 | 144 | 95.3 | 110 | 63.9 | 19.9 | 45.3 | 65.1 |
| Cc1c(CO)c(CO)c2n1[C@@H](c1ccccc1)SC2 | 97.3 | 1 | 7.1 | 27.2 | 36.1 | 60 | 9.1 | 12.2 | 1.9 | 0.6 | 16.9 | 3.2 |
| Cc1c(COC(=O)NCc2ccccc2)cc2n1[C@@H](c1ccccc1)SC2 | 37.4 | 2.2 | 8.7 | 42.1 | 32.4 | 30.9 | 8.7 | 8.8 | 4.4 | 1.9 | 27.6 | 14.8 |
